In experiment [1] the test system is Escherichia coli. The experiment can be described thus: Antibacterial activity against Escherichia coli NCIB 8743 up to 100 uM after 18 to 24 hrs by two fold serial dilution method. Type of experiment: functional, organism-based. In short, it runs like this: (§1)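 Broth microdilution, twofold series from 100 µM down to 0.39 µM, in LB medium. MIC50 was taken as the lowest concentration giving 50% growth inhibition after 18-24 h incubation at 37.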

The test system of experiment [2] is Pseudomonas aeruginosa. The experiment can be described thus: Antibacterial activity against Pseudomonas aeruginosa PAO1 up to 100 uM after 18 to 24 hrs by two fold serial dilution method. Type of experiment: functional, organism-based. In short, it runs like this: as §1
The test system of experiment [3] is Kocuria rhizophila. The experiment can be described thus: Antibacterial activity against Kocuria rhizophila ATCC 9341 up to 100 uM after 18 to 24 hrs by two fold serial dilution method. Conditions: DC2201. Format: functional, organism-based. In short, it runs like this:
as §1

In experiment [4] the test system is Staphylococcus epidermidis. Description: Antibacterial activity against Staphylococcus epidermidis RP62A up to 100 uM after 18 to 24 hrs by two fold serial dilution method. Type of experiment: functional, organism-based. In short, it runs like this: as §1
The subject of experiment [5] is Staphylococcus aureus. Description: Antibacterial activity against Staphylococcus aureus ATCC 65381 up to 100 uM after 18 to 24 hrs by two fold serial dilution method. Type of experiment: functional, organism-based. In short, it runs like this:
as §1

The target of experiment [6] is Serine--tRNA ligase (Escherichia coli (strain K12)) (UniProt P0A8L1). Description: Inhibition of Serine-tRNA synthetase in Escherichia coli K-12 BW28357 S30 extract assessed as reduction in tRNA aminoacylation at 2.5 uM preincubated for 5 mins followed by Escherichia coli tRNA and 14C-labeled serine addition measured after 5 mins by liquid scintillation counting method. In short, it runs like this: (§2)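 E. coli K-12 BW28357 cells were grown in LB to A600 0.5, washed in 20 mM Tris.HCl, 10 mM MgCl2, 100 mM KCl, pH 8.0, then sonicated in the same buffer plus 1 mM DTT. The lysate was spun at 15,000 g. Inhibitor (2.5 µM) was preincubated with extract for 5 min. Aminoacylation mix: 30 mM Tris pH 8.0, 5 g/L E. coli tRNA, 3 mM ATP, 8 mM MgCl2, 40 µM 14C-amino acid. Reaction ran at room temperature. TCA precipitation after 5 min, then scintillation counting. Activity was expressed relative to the no-compound control, average of three experiments.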

Experiment [7] concerns the target Serine--tRNA ligase (Escherichia coli (strain K12), UniProt P0A8L1). Description: Inhibition of Escherichia coli BL21(DE3) Seryl-tRNA synthetase assessed as reduction in tRNA aminoacylation preincubated for 10 mins with Escherichia coli tRNA and 14C-labeled serine followed by ATP addition by liquid scintillation counting method. Conditions: read-out: Ki(app). In short, it runs like this: (§3)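 Purified E. coli aaRS, expressed in Rosetta 2 (DE3) pLysS: ileRS 50 nM, tyrRS 0.5 nM, leuRS 2.5 nM, aspRS, serRS and glyRS 2 nM each. Buffer was 20 mM Tris, 100 mM KCl, 10 mM MgCl2, 5 mM β-mercaptoethanol, pH 7.5. Enzyme was preincubated 10 min at 37°C with serially diluted compound, 50 µM 14C-amino acid, 2 mg/ml tRNA and pyrophosphatase. Reaction was started with 500 µM ATP and quenched within the linear zone, then TCA-precipitated and counted. Ki app came from Greco-Hakala fits.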

Experiment [8] concerns Escherichia coli K-12. The experiment can be described thus: Inhibition of Glycyl-tRNA synthetase in Escherichia coli K-12 BW28357 S30 extract assessed as reduction in tRNA aminoacylation at 2.5 uM preincubated for 5 mins followed by Escherichia coli tRNA and 14C-labeled glycine addition measured after 5 mins by liquid scintillation counting method. In short, it runs like this:
as §2

Experiment [9] in a line: Inhibition of Escherichia coli BL21(DE3) Glycine-tRNA synthetase alpha subunit/Glycine-tRNA synthetase beta subunit assessed as reduction in tRNA aminoacylation preincubated for 10 mins with Escherichia coli tRNA and 14C-labeled glycine followed by ATP addition by liquid scintillation counting method. Particulars: read-out: Ki(app). In short, it runs like this:
as §3

Experiment [10] addresses Isoleucine--tRNA ligase (Escherichia coli K-12, UniProt P00956). The experiment can be described thus: Inhibition of Escherichia coli BL21(DE3) Isoleucyl-tRNA synthetase assessed as reduction in tRNA aminoacylation preincubated for 10 mins with Escherichia coli tRNA and 14C-labeled isoleucine followed by ATP addition by liquid scintillation counting method. Particulars: read-out: Ki(app). In short, it runs like this:
as §3

Experiment [11] concerns the target Isoleucine--tRNA ligase (Escherichia coli K-12) (UniProt P00956). The experiment can be described thus: Inhibition of Isoleucyl-tRNA synthetase in Escherichia coli K-12 BW28357 S30 extract assessed as reduction in tRNA aminoacylation at 2.5 uM preincubated for 5 mins followed by Escherichia coli tRNA and 14C-labeled isoleucine addition measured after 5 mins by liquid scintillation counting method relative to control. In short, it runs like this: as §2

For experiment [12], the target named is Leucine--tRNA ligase (Escherichia coli (strain K12), UniProt P07813). The experiment can be described thus: Inhibition of Escherichia coli BL21(DE3) Leucyl-tRNA synthetase assessed as reduction in tRNA aminoacylation preincubated for 10 mins with Escherichia coli tRNA and 14C-labeled leucine followed by ATP addition by liquid scintillation counting method. Conditions: read-out: Ki(app).

Experiment [13] concerns the target T1, Tyrosine--tRNA ligase (Escherichia coli (strain K12)) (UniProt P0AGJ9).
T1 sequence (whole entry): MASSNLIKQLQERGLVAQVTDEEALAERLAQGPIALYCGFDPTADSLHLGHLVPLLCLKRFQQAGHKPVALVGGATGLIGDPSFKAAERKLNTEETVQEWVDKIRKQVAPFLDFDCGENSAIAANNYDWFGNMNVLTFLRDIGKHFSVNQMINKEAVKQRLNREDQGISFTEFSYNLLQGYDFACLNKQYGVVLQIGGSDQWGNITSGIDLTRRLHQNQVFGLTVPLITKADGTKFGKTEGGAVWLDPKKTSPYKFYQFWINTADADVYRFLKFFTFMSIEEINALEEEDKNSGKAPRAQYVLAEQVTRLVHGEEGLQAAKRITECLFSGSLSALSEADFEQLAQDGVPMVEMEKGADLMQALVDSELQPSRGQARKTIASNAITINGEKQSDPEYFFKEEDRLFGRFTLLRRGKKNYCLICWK
The experiment can be described thus: Inhibition of Tyrosyl-tRNA synthetase in Escherichia coli K-12 BW28357 S30 extract assessed as reduction in tRNA aminoacylation at 2.5 uM preincubated for 5 mins followed by Escherichia coli tRNA and 14C-labeled tyrosine addition measured after 5 mins by liquid scintillation counting method relative to control. In short, it runs like this: as §2

The target of experiment [14] is T2, Tyrosine--tRNA ligase (Escherichia coli (strain K12), UniProt P0AGJ9).
T2 sequence (P0AGJ9 whole entry): T1 sequence (whole entry)
Description: Inhibition of Escherichia coli BL21(DE3) Tyrosyl-tRNA synthetase assessed as reduction in tRNA aminoacylation preincubated for 10 mins with Escherichia coli tRNA and 14C-labeled tyrosine followed by ATP addition by liquid scintillation counting method. Conditions: read-out: Ki(app). In short, it runs like this: as §3

For experiment [15], the target named is Aspartate--tRNA ligase (Escherichia coli (strain K12)) (UniProt P21889). Description: Inhibition of Aspartate-tRNA synthetase in Escherichia coli K-12 BW28357 S30 extract assessed as reduction in tRNA aminoacylation at 2.5 uM preincubated for 5 mins followed by Escherichia coli tRNA and 14C-labeled aspartic acid addition measured after 5 mins by liquid scintillation counting method. In short, it runs like this: as §2

Experiment [16] has as its target Aspartate--tRNA ligase (Escherichia coli (strain K12), UniProt P21889). The experiment can be described thus: Inhibition of Escherichia coli BL21(DE3) Aspartyl-tRNA synthetase assessed as reduction in tRNA aminoacylation preincubated for 10 mins with Escherichia coli tRNA and 14C-labeled aspartic acid followed by ATP addition by liquid scintillation counting method. Particulars: read-out: Ki(app). In short, it runs like this: as §3

The record followed here is ChEMBL document CHEMBL4196034, “Family-wide analysis of aminoacyl-sulfamoyl-3-deazaadenosine analogues as inhibitors of aminoacyl-tRNA synthetases” (Eur J Med Chem, 2018).

Structures are written as SMILES. Calls of active or inactive are those of the source. The rule behind the calls is not given here. Bounds are passed on as bounds.

A word on the inhibition: it is the relative decrease from the control value, in per cent.

Sequence of Serine--tRNA ligase (Escherichia coli (strain K12)) (P0A8L1 whole entry, looked up): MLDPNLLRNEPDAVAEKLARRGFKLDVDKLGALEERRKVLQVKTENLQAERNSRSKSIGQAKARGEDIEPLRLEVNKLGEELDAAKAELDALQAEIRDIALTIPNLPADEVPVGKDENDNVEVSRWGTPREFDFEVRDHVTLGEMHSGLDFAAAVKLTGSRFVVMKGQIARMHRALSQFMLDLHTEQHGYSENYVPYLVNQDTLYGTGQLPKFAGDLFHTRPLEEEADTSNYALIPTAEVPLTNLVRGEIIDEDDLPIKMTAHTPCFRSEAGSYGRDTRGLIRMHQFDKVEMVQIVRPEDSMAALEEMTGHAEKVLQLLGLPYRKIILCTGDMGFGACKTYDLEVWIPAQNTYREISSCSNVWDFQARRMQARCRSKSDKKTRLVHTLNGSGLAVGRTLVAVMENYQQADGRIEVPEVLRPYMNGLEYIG
Sequence of Serine--tRNA ligase (P0A8L1 whole entry): as the sequence (P0A8L1 whole entry, looked up) above
Sequence of Isoleucine--tRNA ligase (P00956 whole entry): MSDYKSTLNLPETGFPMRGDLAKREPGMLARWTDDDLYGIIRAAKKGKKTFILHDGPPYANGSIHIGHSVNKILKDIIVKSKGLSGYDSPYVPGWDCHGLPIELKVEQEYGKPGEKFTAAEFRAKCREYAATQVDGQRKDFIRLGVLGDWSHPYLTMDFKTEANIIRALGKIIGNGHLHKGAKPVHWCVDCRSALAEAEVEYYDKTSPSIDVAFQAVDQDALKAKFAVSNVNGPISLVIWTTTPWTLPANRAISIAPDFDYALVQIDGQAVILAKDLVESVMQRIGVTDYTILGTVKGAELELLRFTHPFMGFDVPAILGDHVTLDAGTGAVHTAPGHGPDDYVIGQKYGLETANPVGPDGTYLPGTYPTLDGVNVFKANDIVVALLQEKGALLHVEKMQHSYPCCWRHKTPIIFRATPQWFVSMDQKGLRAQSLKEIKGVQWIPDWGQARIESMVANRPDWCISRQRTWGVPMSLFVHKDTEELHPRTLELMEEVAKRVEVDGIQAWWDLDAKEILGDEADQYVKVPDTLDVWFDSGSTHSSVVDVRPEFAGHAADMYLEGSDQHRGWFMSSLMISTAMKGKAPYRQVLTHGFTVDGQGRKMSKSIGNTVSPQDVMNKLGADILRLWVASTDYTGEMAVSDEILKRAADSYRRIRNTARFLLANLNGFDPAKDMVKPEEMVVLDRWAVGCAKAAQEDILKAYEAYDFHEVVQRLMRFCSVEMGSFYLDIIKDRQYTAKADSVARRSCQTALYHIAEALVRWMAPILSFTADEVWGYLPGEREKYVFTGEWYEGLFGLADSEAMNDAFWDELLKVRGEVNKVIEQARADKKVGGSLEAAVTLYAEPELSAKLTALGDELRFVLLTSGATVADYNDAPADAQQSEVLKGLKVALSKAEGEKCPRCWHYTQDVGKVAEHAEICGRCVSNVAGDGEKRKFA
Sequence of Isoleucine--tRNA ligase (Escherichia coli K-12) (P00956 whole entry): as above
Sequence of Aspartate--tRNA ligase (P21889 whole entry): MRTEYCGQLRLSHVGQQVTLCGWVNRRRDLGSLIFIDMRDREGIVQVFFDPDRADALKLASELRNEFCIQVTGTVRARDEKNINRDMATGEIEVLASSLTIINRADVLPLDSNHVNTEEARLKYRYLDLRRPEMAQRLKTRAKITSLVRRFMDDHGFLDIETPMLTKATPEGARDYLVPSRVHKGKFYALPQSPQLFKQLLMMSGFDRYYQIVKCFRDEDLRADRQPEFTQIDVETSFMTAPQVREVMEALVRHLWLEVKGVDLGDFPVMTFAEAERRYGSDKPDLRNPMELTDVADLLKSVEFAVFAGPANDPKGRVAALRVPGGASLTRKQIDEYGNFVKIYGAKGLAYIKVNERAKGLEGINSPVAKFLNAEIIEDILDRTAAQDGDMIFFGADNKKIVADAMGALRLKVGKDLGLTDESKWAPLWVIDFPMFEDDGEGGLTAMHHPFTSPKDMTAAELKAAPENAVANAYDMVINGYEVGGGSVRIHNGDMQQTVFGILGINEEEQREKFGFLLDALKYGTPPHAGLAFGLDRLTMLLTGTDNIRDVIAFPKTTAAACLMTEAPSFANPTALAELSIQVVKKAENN
Sequence of Aspartate--tRNA ligase (Escherichia coli (strain K12)) (P21889 whole entry, looked up): as the sequence (P21889 whole entry) above
Sequence of Leucine--tRNA ligase (P07813 whole entry): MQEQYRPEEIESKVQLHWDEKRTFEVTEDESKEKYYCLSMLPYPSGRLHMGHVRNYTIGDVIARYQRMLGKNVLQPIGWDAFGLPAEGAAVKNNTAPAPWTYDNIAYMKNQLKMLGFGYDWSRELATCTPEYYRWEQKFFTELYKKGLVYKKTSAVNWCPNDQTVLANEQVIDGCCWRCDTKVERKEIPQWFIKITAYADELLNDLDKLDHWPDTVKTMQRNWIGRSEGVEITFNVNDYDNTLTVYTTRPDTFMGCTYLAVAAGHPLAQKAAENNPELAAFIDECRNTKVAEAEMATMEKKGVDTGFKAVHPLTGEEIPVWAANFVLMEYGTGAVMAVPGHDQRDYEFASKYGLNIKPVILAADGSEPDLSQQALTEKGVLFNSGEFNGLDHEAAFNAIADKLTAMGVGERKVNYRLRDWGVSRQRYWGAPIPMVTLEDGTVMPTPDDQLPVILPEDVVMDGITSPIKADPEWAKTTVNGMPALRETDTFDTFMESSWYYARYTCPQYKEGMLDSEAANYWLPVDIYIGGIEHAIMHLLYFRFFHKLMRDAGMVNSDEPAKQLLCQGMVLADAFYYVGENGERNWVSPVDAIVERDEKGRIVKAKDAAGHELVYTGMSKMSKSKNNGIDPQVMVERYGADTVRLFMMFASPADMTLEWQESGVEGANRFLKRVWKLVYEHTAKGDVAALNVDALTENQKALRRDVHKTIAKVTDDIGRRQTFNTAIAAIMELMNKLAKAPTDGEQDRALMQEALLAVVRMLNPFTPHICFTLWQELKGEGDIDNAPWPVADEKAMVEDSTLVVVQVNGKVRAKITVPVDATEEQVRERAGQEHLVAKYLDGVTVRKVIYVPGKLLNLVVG

As to `Nc1ncnc2c1ncn2[C@@H]1O[C@H](COS(=O)(=O)NC(=O)[C@@H](N)CO)[C@@H](O)[C@H]1O`, the outcome in experiment [1], in [2], in experiment [3], in experiment [4] and in [5] was inactive. In addition, the inhibition result in experiment [6] is “Active”. In experiment [7], the Ki stood at 0.18 nM.
On to `NCC(=O)NS(=O)(=O)OC[C@H]1O[C@@H](n2cnc3c(N)nccc32)[C@H](O)[C@@H]1O`, for which the result in experiment [1], in experiment [2], in experiment [3], in [4] and in experiment [5] was inactive. For the same compound, the inhibition result in experiment [8] was “inactive”. In experiment [9], the Ki was > 2000 nM.
For `CC[C@H](C)[C@H](N)C(=O)NS(=O)(=O)OC[C@H]1O[C@@H](n2cnc3c(N)ncnc32)[C@H](O)[C@@H]1O`, the result in [1], in experiment [2], in experiment [3], in experiment [4] and in experiment [5] was inactive. In experiment [10], the Ki came out at 1.92 nM. The inhibition entry in [11] is “Active”.
On to `CC(C)C[C@H](N)C(=O)NS(=O)(=O)OC[C@H]1O[C@@H](n2cnc3c(N)nccc32)[C@H](O)[C@@H]1O`, for which the outcome in experiment [1], in [2], in [3], in experiment [4] and in experiment [5] was inactive. In addition, in experiment [12], the Ki was 0.654 nM.
Consider `NCC(=O)NS(=O)(=O)OC[C@H]1O[C@@H](n2cnc3c(N)ncnc32)[C@H](O)[C@@H]1O`, for which the outcome in [1], in [2], in experiment [3], in experiment [4] and in experiment [5] was inactive. In experiment [8], the inhibition entry is “Active”. In addition, the Ki in experiment [9] turned out to be 148 nM.
On to `CC(C)C[C@H](N)C(=O)NS(=O)(=O)OC[C@H]1O[C@@H](n2cnc3c(N)ncnc32)[C@H](O)[C@@H]1O`, for which the outcome in experiment [1], in experiment [2], in experiment [3], in experiment [4] and in experiment [5] was inactive.
With `Nc1ncnc2c1ncn2[C@@H]1O[C@H](COS(=O)(=O)NC(=O)[C@@H](N)Cc2ccc(O)cc2)[C@@H](O)[C@H]1O`, the result in [1], in [2], in experiment [3], in [4] and in [5] was inactive. The inhibition result in experiment [13] was “Active”. The Ki in experiment [14] worked out at 2.93 nM.
In the case of `Nc1ncnc2c1ncn2[C@@H]1O[C@H](COS(=O)(=O)NC(=O)[C@@H](N)CC(=O)O)[C@@H](O)[C@H]1O`, the result in experiment [1], in experiment [2], in experiment [3], in experiment [4] and in [5] was inactive. Besides, the inhibition entry in experiment [15] is “Active”. For the same compound, in experiment [16], the Ki worked out at 0.052 nM.
For the compound `Nc1nccc2c1ncn2[C@@H]1O[C@H](COS(=O)(=O)NC(=O)[C@@H](N)CC(=O)O)[C@@H](O)[C@H]1O`, the outcome in experiment [1], in [2], in experiment [3], in [4] and in experiment [5] was inactive. For the same compound, the inhibition result in [15] is “inactive”. In addition, the Ki in experiment [16] is 25.3 nM.
On to `CC[C@H](C)[C@H](N)C(=O)NS(=O)(=O)OC[C@H]1O[C@@H](n2cnc3c(N)nccc32)[C@H](O)[C@@H]1O`, for which the result in [1], in experiment [2], in [3], in experiment [4] and in experiment [5] was inactive. The Ki in experiment [10] amounted to 213 nM. In addition, the inhibition in experiment [11] lay in the range of 40 to 50%.
For `Nc1nccc2c1ncn2[C@@H]1O[C@H](COS(=O)(=O)NC(=O)[C@@H](N)Cc2ccc(O)cc2)[C@@H](O)[C@H]1O`, the result in [1], in [2], in experiment [3], in [4] and in experiment [5] was inactive. Also, the inhibition in experiment [13] lay within 40 to 50%. Also, in experiment [14], the Ki was determined as 29.9 nM.
In the case of `Nc1nccc2c1ncn2[C@@H]1O[C@H](COS(=O)(=O)NC(=O)[C@@H](N)CO)[C@@H](O)[C@H]1O`, the result in experiment [1], in experiment [2], in experiment [3], in experiment [4] and in [5] was inactive. Also, the inhibition entry in experiment [6] was “inactive”. For the same compound, in experiment [7], the Ki is 523 nM.
